# Source: PubChem BioAssay (SRMLSC)
# Only a selection was taken, and hits are over-represented in it overall.
# H69AR inhibit – proliferation blockers of H69AR lung cancer cells, primary screen, cell-based, human, 86K library. H69AR lung tumor viability, ATP luminescence, 72 h; active compounds read low. viability, % at 10 µM. 85,000 compounds, 6% hits. AID 598, 2007;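 active = viability at or below 40%; inactive = viability above 40%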;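 note: multidrug resistant small cell line overexpressing MRP-1 efflux transporter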
# bCat KO growth – primary screen for growth suppressors in beta-catenin knockout HCT116 cells (colon tumor, human); HCT116 beta-catenin knockout viability, CellTiter-Glo, 60 h; active compounds read low; viability, % at 10 µM; 140,000 compounds, 1.5% hits;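 active = viability at or under a set limit, the compound median less 4 SD, cut at about 6% in these data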
# Fibroblast inh – antiproliferative effect on LL 47 fibroblasts – human, LL 47 cells, CellTiter-Glo luminescence, primary screen; LL 47 human lung fibroblast viability, ATP luminescence; active compounds read low; viability, % at 10 µM; 85,000 compounds, 1.1% hits; AID 719, 2007;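 active = viability at or below 50% in the single dose screen; inactive = viability above 50%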;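 note: compound exposure lasted 72 h before the ATP readout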
#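 Signal: luminescent ATP detection, CellTiter-Glo; assay system: LL 47 human lung fibroblasts; input: 1,150 cells/well; incubation: overnight cell rest, 72 h compound treatment at 37 °C; measure: % viability versus median cells-only luminescence; medium: IMEM growth medium with 15% fetal bovine serum; dosing: compound addition at 0.1% DMSO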
# HCT116 PTEN-null – growth suppression of PTEN-null HCT116, primary screen, cell-based, CellTiter-Glo; HCT116 PTEN-null viability, 60 h; active compounds read low; viability, % at 10 µM; 140,000 compounds, 1.2% hits; AID 827, 2007;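 active = viability at or below a set limit, 4 SD under the median of all tested compounds, cut at about 3.7% in these data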;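 note: PTEN knockout HCT116 line with beta catenin targeted HCT116 as companion control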
# HUVEC inhibit – inhibitors of HUVEC proliferation, primary screen, cell-based, 384-well; viability, % at 10 µM (by protocol); CellTiter-Glo luminescence, 72 h; active compounds read low; 86,000 compounds, 1.1% hits; AID 648, 2007;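 active = viability at or below 30%; inactive = viability above 30%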
# A number is an active result; - = inactive; . = not tested or not shown.
SMILES,H69AR inhibit,bCat KO growth,Fibroblast inh,HCT116 PTEN-null,HUVEC inhibit
COc1cc2c(cc1OC)CN(c1nc(CN3CCOCC3)nc3sc4c(c13)CCCC4)CC2,.,-,.,3.1,.
CCCCNC(=O)C1CCCN1C(=O)Nc1ccccc1 (stereo not drawn),-,-,-,-,-
O=C(Cc1ccc(-n2c(=O)[nH]c3ccsc3c2=O)cc1)N1CCN(c2ccc(Cl)cc2)CC1,.,-,.,-,.
CCC1Oc2ccc(C)cc2N(CC(=O)N(Cc2cccnc2)Cc2ccc(C)o2)C1=O (stereo not drawn),-,-,-,-,-
Cc1ccc(C)c(NC(=O)c2ccccc2O)c1,19.2,-,-,-,-
CCOc1cc2[nH]c(=S)n(CCN3CCC(C)CC3)c(=O)c2cc1OCC,-,-,-,-,-
Oc1ccc(Cl)cc1-c1cc(-c2ccccc2)n[nH]1,4.3,-,-,-,-
COc1ccc(NC(=O)COC(=O)CCCN2C(=O)c3ccccc3C2=O)cc1Cl,.,-,.,-,.
CCN1C/C(=C/c2ccc(N3CCOCC3)cc2)C(=O)/C(=C/c2ccc(N3CCOCC3)cc2)C1,.,2.2,.,1.9,.
Cn1c(-c2ccc(F)cc2)cnc1NCc1cccc(F)c1,35.8,-,-,-,-
O=[N+]([O-])c1ccc(Sc2nc3ccccc3o2)c([N+](=O)[O-])c1,0.2,1.9,0.9,1.4,2.6
OC(CN1CCN(c2ccccc2)CC1)c1c[nH]c2ccccc12 (stereo not drawn),37.9,-,-,-,-
Cc1ccc(C(C)C)c(OCC(=O)NNC(=O)C(C(C)C)N2C(=O)c3ccccc3C2=O)c1 (stereo not drawn),.,-,.,-,.
COc1cccc2sc(Nc3nnc(-c4cccs4)o3)nc12,22.6,2.6,41.2,-,2.8
O=C(c1ccccc1)c1ccc(OCC(O)CN2CCOCC2)cc1 (stereo not drawn),-,.,-,.,-
CCCn1nnc(NC(=O)c2cccc(OCC(C)C)c2)n1,38,-,-,-,-
CCCN1C/C(=C/c2cccc([N+](=O)[O-])c2)C(=O)/C(=C/c2cccc([N+](=O)[O-])c2)C1,.,2.6,.,2.0,.
O=C(NCc1ccc(Cl)cc1)c1noc2c1CCCCC2,-,-,-,-,-
CNC(=O)c1nn(-c2ccc(C)cc2)ccc1=O,.,-,.,-,.
CCCCN(CC)S(=O)(=O)c1ccc(C(=O)Nc2nnc(-c3ccccc3Cl)o2)cc1,27,-,-,-,3.3
CCOC(=O)Nc1ccc2c(c1)Nc1ccccc1S2,-,-,-,-,-
Oc1c(N=Nc2ccccn2)ccc2ccccc12,.,1.8,.,2.0,.
N=c1c2c(-c3ccccc3)c(-c3ccccc3)n(Cc3ccccc3)c2ncn1CCO,1.9,1.2,22,1.6,3.3
Cc1cc(C)nc(Nc2n[nH]c(COc3cccc4ccccc34)n2)n1,38.2,-,-,-,-
CC(=O)C1=C(C)N(Cc2ccccc2)C(=O)N[C@@H]1c1cccc(C(F)(F)F)c1,.,-,.,-,.
SMILES,H69AR inhibit,bCat KO growth,Fibroblast inh,HCT116 PTEN-null,HUVEC inhibit
Cc1nc2ccccn2c(=O)c1CCN1CCC(C(=O)c2ccc(F)cc2)CC1,-,-,-,-,-
COc1ccc(NS(=O)(=O)c2c(C)cc(C)cc2C)cc1,16,-,-,-,-
Cc1cc(N2CCOCC2)ccc1/C=C\[N+](=O)[O-],.,4.4,.,-,.
COc1ccc(NC2CS(=O)(=O)CC2NCc2ccccc2)cc1 (stereo not drawn),-,-,-,-,-
COc1cccc(NC(=O)CSc2ncnc3c2cnn3Cc2ccccc2)c1,-,-,-,-,-
C=CCn1c(SCC(=O)NC(=O)NCc2ccco2)nc2sc(C)c(C)c2c1=O,11.4,-,-,-,-
Fc1ccc2c(c1)C(c1ccncc1)=NNC(c1cccnc1)=N2,.,-,.,-,.
Cc1ccc(OC(F)F)c(NC(=O)Nc2cccc(C(F)(F)F)c2)c1,2.4,-,35,-,-
CCNc1nc(NCC)n2c(SCC(=O)NC34CC5CC(CC(C5)C3)C4)nnc2n1,.,-,.,-,.
COc1ccc(NC(=S)N2CCNC(=O)C2CC(=O)Nc2ccc(C)cc2)cc1 (stereo not drawn),.,-,.,-,.
O/N=C1/C2C3C(Br)C4C5CC(C1C53)C24 (stereo not drawn),.,-,.,-,.
Cc1ccc(NC(=O)C(Nc2cccc(C)c2)c2ccccc2)cc1 (stereo not drawn),.,-,.,-,.
COC(=O)[C@@H]1CC[C@H](C)[C@@H](c2ccc(C)cc2)N1C(=O)c1ccc(/C=N/O[C@@H](C)c2cn([C@H](CO)Cc3ccccc3)nn2)cc1,.,-,.,-,.
Cc1ccc(N=C2C(=S)N(c3ccc(C)cc3)C(=N)N2/N=C/c2ccc(Cl)cc2)cc1,2.7,-,-,-,-
Cc1ccc2[nH]c(=O)c(CNS(=O)(=O)c3ccccc3)c(-c3ccccc3)c2c1,.,-,.,-,.
Cc1ccc(C[n+]2cccc(-c3ccccc3)c2)c(C)c1,.,-,.,-,.
Cc1cccc(-c2nnc3n2N=C(c2ccc(Br)cc2)CS3)c1,-,.,-,.,-
Cc1cccnc1NC(=O)c1c(O)c2cccc3c2n(c1=O)CCC3,2.8,-,-,-,-
CCOC(=O)/C(=N\Nc1ccccc1)c1csc(Nc2ccc(C)cc2)n1,3.3,-,-,-,25.2
COc1ccc(CCNc2nnc(Sc3nnnn3-c3ccccc3)s2)cc1OC,29.0,-,-,-,-
CCCCN(C)S(=O)(=O)c1ccc(C(=O)Nc2nnc(-c3cccs3)o2)cc1,35,-,-,-,5.1
CCN1/C(=C2\SC(=S)N(Cc3ccccc3)C2=O)Sc2ccccc21,.,-,.,-,.
COc1ccccc1NC(=O)C1=C(C)Nc2nnnn2C1c1cc(Br)ccc1OC (stereo not drawn),17,-,-,-,-
CCNC(=O)CN(Cc1ccccc1)S(=O)(=O)c1ccccc1,-,-,-,-,-
CCOc1cc(/C=C2/C(=O)ON=C2C)ccc1OCc1ccccc1F,23,-,43,-,-
SMILES,H69AR inhibit,bCat KO growth,Fibroblast inh,HCT116 PTEN-null,HUVEC inhibit
CCOC(=O)c1ccc2c(c1)nc(COc1ccc3ccccc3c1)n2CC,24,-,-,-,-
CCOC(=O)C1CCCN(C(=O)Cn2cnc3c2c(=O)n(C)c(=O)n3C)C1 (stereo not drawn),-,-,-,-,-
O=C(Nc1ccccc1-c1nc2ccccc2s1)c1ccco1,37,-,-,-,-
O=[N+]([O-])c1ccc(Oc2ccc(F)cc2)c2ccncc12,24,-,-,-,-
Cc1ccc(-c2nc3n(n2)Cc2ccccc2-3)cc1,-,-,-,-,-
COc1ccc(-n2c(Cc3cccn3C)nnc2SCC(=O)Nc2cccc(OC)c2)cc1,36.9,-,-,-,-
CCOc1ccccc1Nc1nc(-c2sc(NC(=O)c3ccccc3)nc2C)cs1,.,-,.,-,.
Cc1ccc(OC2=NS(=O)(=O)c3ccccc32)cc1,30.6,-,-,-,-
O=C1CC(c2cccs2)c2cc3c(cc2N1)OCCO3 (stereo not drawn),18,-,-,-,-
CC12CN(S(=O)(=O)c3ccccc3)CC(C)(CN(S(=O)(=O)c3ccccc3)C1)C2,-,-,-,-,-
